# Results as given in ChEMBL document CHEMBL1828601, “Small molecule peptidomimetic inhibitors of importin α/β mediated nuclear transport” (Bioorg Med Chem, 2010).
# pIC50, pKd: −log10 of the molar value. The source made the active and inactive calls. How the calls were made is not given here.
# Target: not listed separately
# Test: Inhibition of importin-beta binding to immobilized GST-RanQLGTP at 50 uM by surface plasmon resonance assay
row,Structure (SMILES),pKd
1,CC[C@H](C)[C@H](N)C(=O)Nc1ccc(C(=O)N[C@@H](CCc2ccccc2)C(=O)O)cc1OCc1ccccc1,7.21

# Target: not listed separately
# Test: Inhibition of importin-beta binding to immobilized GST-FG domain of Nup153 at 50 uM by surface plasmon resonance assay
row,Structure (SMILES),pKd
1,CC[C@H](C)[C@H](N)C(=O)Nc1ccc(C(=O)N[C@@H](CCc2ccccc2)C(=O)O)cc1OCc1ccccc1,7.80

# Tested on: FGM
# Test: Inhibition of importin alpha/beta-mediated nuclear transportation of Alexa555-GST-M9 in human FGM cell nucleus at 500 uM after 30 mins by fluorescence microscopy
# Format: cell-based
# How it was run: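 Transportin-dependent import measured the same way in permeabilized FGM cells, with 0.5 μM Alexa555-GST-M9 cargo in place of BSA-NLS. Conditions: 3 mg/ml HeLa cytosol, ATP-regenerating system, 0.2 mM GTP, 1% DMSO, 30 min at 30°C. Positive control was 1 mg/ml WGA. Nuclear cargo fluorescence quantified per nucleus by automated imaging.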
row,Structure (SMILES),inhibition
1,CC[C@H](C)[C@H](NC(=O)c1ccc(NC(=O)[C@@H](N)Cc2c[nH]c3ccccc23)c(OCc2c[nH]cn2)c1)C(=O)O,inactive
2,C[C@H](N)C(=O)N1C[C@@H](C(=O)NCCc2c[nH]cn2)[C@H](C(=O)NCCc2c[nH]c3ccccc23)C1,inactive
3,NCCCCNC(=O)[C@@H]1CN(C(=O)[C@@H](N)Cc2ccc(O)cc2)C[C@H]1C(=O)NCCc1ccc2ccccc2c1,inactive
4,CSCC[C@H](N)C(=O)Nc1ccc(C(=O)N[C@@H](CCc2ccccc2)C(=O)O)cc1OCc1ccc(Cl)cc1,Active
5,N[C@@H](Cc1ccc2ccccc2c1)C(=O)Nc1ccc(C(=O)N[C@@H](CCc2ccccc2)C(=O)O)cc1OCc1ccc(Cl)cc1,inactive
6,COc1ccc(C[C@H](N)C(=O)N2C[C@@H](C(=O)NCCCCN)[C@H](C(=O)NCCc3ccc4ccccc4c3)C2)cc1,inactive
7,CC[C@H](C)[C@H](NC(=O)c1ccc(NC(=O)[C@@H](N)CC(C)C)c(OCc2c[nH]cn2)c1)C(=O)O,inactive
8,N[C@@H](CC(=O)O)C(=O)Nc1ccc(C(=O)N[C@@H](CCc2ccccc2)C(=O)O)cc1OCc1ccc(Cl)cc1,Active
9,COc1ccc(C[C@H](N)C(=O)N2C[C@@H](C(=O)NCCc3c[nH]cn3)[C@H](C(=O)NCCc3c[nH]c4ccccc34)C2)cc1,Active
10,CC[C@@H](C)[C@H](NC(=O)c1ccc(NC(=O)[C@@H](N)Cc2c[nH]cn2)c(OCc2c[nH]cn2)c1)C(=O)O,Active
11,NCCCCNC(=O)[C@@H]1CN(C(=O)[C@@H](N)CCc2ccc(O)cc2)C[C@H]1C(=O)NCCc1ccc2ccccc2c1,inactive
12,N[C@@H](Cc1c[nH]c2ccccc12)C(=O)N1C[C@@H](C(=O)NCCc2c[nH]cn2)[C@H](C(=O)NCCc2c[nH]c3ccccc23)C1,Active
13,N[C@@H](Cc1ccc(O)cc1)C(=O)Nc1ccc(C(=O)N[C@@H](CCc2ccccc2)C(=O)O)cc1OCc1ccc(Cl)cc1,Active
14,N[C@@H](Cc1ccccc1)C(=O)N1C[C@@H](C(=O)NCCc2c[nH]cn2)[C@H](C(=O)NCCc2c[nH]c3ccccc23)C1,Active
15,CC(C)C[C@H](N)C(=O)N1C[C@@H](C(=O)NCCc2c[nH]cn2)[C@H](C(=O)NCCc2c[nH]c3ccccc23)C1,inactive
16,CC[C@H](C)[C@H](NC(=O)c1ccc(NC(=O)[C@@H](N)C(C)C)c(OCc2c[nH]cn2)c1)C(=O)O,inactive
17,COc1ccc(C[C@H](N)C(=O)Nc2ccc(C(=O)N[C@@H](CCc3ccccc3)C(=O)O)cc2OCc2ccc(Cl)cc2)cc1,inactive

row,Structure (SMILES),inhibition
1,CC[C@H](C)[C@H](N)C(=O)N1C[C@@H](C(=O)NCCCCN)[C@H](C(=O)NCCc2ccc3ccccc3c2)C1,inactive
2,CC[C@H](C)[C@H](NC(=O)c1ccc(NC(=O)[C@@H](N)Cc2ccc(Cl)cc2)c(OCc2c[nH]cn2)c1)C(=O)O,inactive
3,CC[C@H](C)[C@H](NC(=O)c1ccc(NC(=O)[C@@H](N)CCSC)c(OCc2c[nH]cn2)c1)C(=O)O,inactive
4,CC[C@@H](C)[C@H](N)C(=O)Nc1ccc(C(=O)N[C@@H](CCc2ccccc2)C(=O)O)cc1OCc1ccc(Cl)cc1,Active
5,NCCCCNC(=O)[C@@H]1CN(C(=O)[C@@H](N)Cc2ccc(Cl)cc2)C[C@H]1C(=O)NCCc1ccc2ccccc2c1,inactive
6,N[C@@H](Cc1ccc(Cl)cc1)C(=O)Nc1ccc(C(=O)N[C@@H](CCc2ccccc2)C(=O)O)cc1OCc1ccc(Cl)cc1,inactive
7,CC[C@@H](C)[C@H](NC(=O)c1ccc(NC(=O)[C@@H](N)CO)c(OCc2c[nH]cn2)c1)C(=O)O,Active
8,CC[C@H](C)[C@H](NC(=O)c1ccc(NC(=O)CN)c(OCc2c[nH]cn2)c1)C(=O)O,inactive
9,NCCCCNC(=O)[C@@H]1CN(C(=O)[C@@H](N)CCc2ccc(Cl)cc2)C[C@H]1C(=O)NCCc1ccc2ccccc2c1,inactive
10,N[C@@H](CO)C(=O)Nc1ccc(C(=O)N[C@@H](CCc2ccccc2)C(=O)O)cc1OCc1ccc(Cl)cc1,Active
11,NC(=O)C[C@H](N)C(=O)Nc1ccc(C(=O)N[C@@H](CCc2ccccc2)C(=O)O)cc1OCc1ccc(Cl)cc1,Active
12,C[C@@H](O)[C@H](N)C(=O)N1C[C@@H](C(=O)NCCc2c[nH]cn2)[C@H](C(=O)NCCc2c[nH]c3ccccc23)C1,inactive
13,C[C@H](N)C(=O)Nc1ccc(C(=O)N[C@@H](CCc2ccccc2)C(=O)O)cc1OCc1ccc(Cl)cc1,Active
14,CC[C@H](N)C(=O)Nc1ccc(C(=O)N[C@H](C(=O)O)[C@@H](C)CC)cc1OCc1c[nH]cn1,inactive
15,NCCCC[C@H](N)C(=O)N1C[C@@H](C(=O)NCCc2c[nH]cn2)[C@H](C(=O)NCCc2c[nH]c3ccccc23)C1,inactive
16,NCC(=O)Nc1ccc(C(=O)N[C@@H](CCc2ccccc2)C(=O)O)cc1OCc1ccc(Cl)cc1,inactive

# Tested on: not listed separately
# Test: Inhibition of importin alpha/beta-mediated nuclear transportation of Alexa555-BSA-NLS in human FGM cell nucleus after 30 mins by fluorescence microscopy
# Format: cell-based
row,Structure (SMILES),pIC50
1,CC[C@H](C)[C@H](N)C(=O)Nc1ccc(C(=O)N[C@@H](CCc2ccccc2)C(=O)O)cc1OCc1ccccc1,3.97

# Tested on: FGM
# Test: Inhibition of importin alpha/beta-mediated nuclear transportation of Alexa555-BSA-NLS in human FGM cell nucleus at 500 uM after 30 mins by fluorescence microscopy
# Format: cell-based
row,Structure (SMILES),inhibition
1,CC[C@H](C)[C@H](NC(=O)c1ccc(NC(=O)[C@@H](N)Cc2c[nH]c3ccccc23)c(OCc2c[nH]cn2)c1)C(=O)O,inactive
2,C[C@H](N)C(=O)N1C[C@@H](C(=O)NCCc2c[nH]cn2)[C@H](C(=O)NCCc2c[nH]c3ccccc23)C1,inactive
3,NCCCCNC(=O)[C@@H]1CN(C(=O)[C@@H](N)Cc2ccc(O)cc2)C[C@H]1C(=O)NCCc1ccc2ccccc2c1,inactive
4,CSCC[C@H](N)C(=O)Nc1ccc(C(=O)N[C@@H](CCc2ccccc2)C(=O)O)cc1OCc1ccc(Cl)cc1,Active
5,N[C@@H](Cc1ccc2ccccc2c1)C(=O)Nc1ccc(C(=O)N[C@@H](CCc2ccccc2)C(=O)O)cc1OCc1ccc(Cl)cc1,inactive
6,COc1ccc(C[C@H](N)C(=O)N2C[C@@H](C(=O)NCCCCN)[C@H](C(=O)NCCc3ccc4ccccc4c3)C2)cc1,inactive
7,CC[C@H](C)[C@H](NC(=O)c1ccc(NC(=O)[C@@H](N)CC(C)C)c(OCc2c[nH]cn2)c1)C(=O)O,inactive
8,N[C@@H](CC(=O)O)C(=O)Nc1ccc(C(=O)N[C@@H](CCc2ccccc2)C(=O)O)cc1OCc1ccc(Cl)cc1,Active
9,COc1ccc(C[C@H](N)C(=O)N2C[C@@H](C(=O)NCCc3c[nH]cn3)[C@H](C(=O)NCCc3c[nH]c4ccccc34)C2)cc1,Active
10,CC[C@@H](C)[C@H](NC(=O)c1ccc(NC(=O)[C@@H](N)Cc2c[nH]cn2)c(OCc2c[nH]cn2)c1)C(=O)O,Active
11,NCCCCNC(=O)[C@@H]1CN(C(=O)[C@@H](N)CCc2ccc(O)cc2)C[C@H]1C(=O)NCCc1ccc2ccccc2c1,inactive
12,N[C@@H](Cc1c[nH]c2ccccc12)C(=O)N1C[C@@H](C(=O)NCCc2c[nH]cn2)[C@H](C(=O)NCCc2c[nH]c3ccccc23)C1,Active
13,N[C@@H](Cc1ccc(O)cc1)C(=O)Nc1ccc(C(=O)N[C@@H](CCc2ccccc2)C(=O)O)cc1OCc1ccc(Cl)cc1,Active
14,N[C@@H](Cc1ccccc1)C(=O)N1C[C@@H](C(=O)NCCc2c[nH]cn2)[C@H](C(=O)NCCc2c[nH]c3ccccc23)C1,Active
15,CC(C)C[C@H](N)C(=O)N1C[C@@H](C(=O)NCCc2c[nH]cn2)[C@H](C(=O)NCCc2c[nH]c3ccccc23)C1,inactive
16,CC[C@H](C)[C@H](NC(=O)c1ccc(NC(=O)[C@@H](N)C(C)C)c(OCc2c[nH]cn2)c1)C(=O)O,inactive
17,COc1ccc(C[C@H](N)C(=O)Nc2ccc(C(=O)N[C@@H](CCc3ccccc3)C(=O)O)cc2OCc2ccc(Cl)cc2)cc1,inactive

row,Structure (SMILES),inhibition
1,CC[C@H](C)[C@H](N)C(=O)N1C[C@@H](C(=O)NCCCCN)[C@H](C(=O)NCCc2ccc3ccccc3c2)C1,inactive
2,CC[C@H](C)[C@H](NC(=O)c1ccc(NC(=O)[C@@H](N)Cc2ccc(Cl)cc2)c(OCc2c[nH]cn2)c1)C(=O)O,inactive
3,CC[C@H](C)[C@H](NC(=O)c1ccc(NC(=O)[C@@H](N)CCSC)c(OCc2c[nH]cn2)c1)C(=O)O,inactive
4,CC[C@@H](C)[C@H](N)C(=O)Nc1ccc(C(=O)N[C@@H](CCc2ccccc2)C(=O)O)cc1OCc1ccc(Cl)cc1,Active
5,CC[C@H](C)[C@H](N)C(=O)Nc1ccc(C(=O)N[C@@H](CCc2ccccc2)C(=O)O)cc1OCc1ccccc1,Active
6,NCCCCNC(=O)[C@@H]1CN(C(=O)[C@@H](N)Cc2ccc(Cl)cc2)C[C@H]1C(=O)NCCc1ccc2ccccc2c1,inactive
7,N[C@@H](Cc1ccc(Cl)cc1)C(=O)Nc1ccc(C(=O)N[C@@H](CCc2ccccc2)C(=O)O)cc1OCc1ccc(Cl)cc1,inactive
8,CC[C@@H](C)[C@H](NC(=O)c1ccc(NC(=O)[C@@H](N)CO)c(OCc2c[nH]cn2)c1)C(=O)O,Active
9,CC[C@H](C)[C@H](NC(=O)c1ccc(NC(=O)CN)c(OCc2c[nH]cn2)c1)C(=O)O,inactive
10,NCCCCNC(=O)[C@@H]1CN(C(=O)[C@@H](N)CCc2ccc(Cl)cc2)C[C@H]1C(=O)NCCc1ccc2ccccc2c1,inactive
11,N[C@@H](CO)C(=O)Nc1ccc(C(=O)N[C@@H](CCc2ccccc2)C(=O)O)cc1OCc1ccc(Cl)cc1,Active
12,NC(=O)C[C@H](N)C(=O)Nc1ccc(C(=O)N[C@@H](CCc2ccccc2)C(=O)O)cc1OCc1ccc(Cl)cc1,Active
13,C[C@@H](O)[C@H](N)C(=O)N1C[C@@H](C(=O)NCCc2c[nH]cn2)[C@H](C(=O)NCCc2c[nH]c3ccccc23)C1,inactive
14,C[C@H](N)C(=O)Nc1ccc(C(=O)N[C@@H](CCc2ccccc2)C(=O)O)cc1OCc1ccc(Cl)cc1,Active
15,CC[C@H](N)C(=O)Nc1ccc(C(=O)N[C@H](C(=O)O)[C@@H](C)CC)cc1OCc1c[nH]cn1,inactive
16,NCCCC[C@H](N)C(=O)N1C[C@@H](C(=O)NCCc2c[nH]cn2)[C@H](C(=O)NCCc2c[nH]c3ccccc23)C1,inactive
17,NCC(=O)Nc1ccc(C(=O)N[C@@H](CCc2ccccc2)C(=O)O)cc1OCc1ccc(Cl)cc1,inactive

# Tested on: FGM
# Test: Selectivity ratio of IC50 for importin alpha/beta-mediated nuclear transportation of Alexa555-BSA-NLS to IC50 for importin alpha/beta-mediated nuclear transportation of Alexa555-GST-M9 in human FGM cell nucleus
# Format: cell-based
row,Structure (SMILES),Ratio IC50
1,CC[C@H](C)[C@H](N)C(=O)Nc1ccc(C(=O)N[C@@H](CCc2ccccc2)C(=O)O)cc1OCc1ccccc1,> 15

# Target: not listed separately
# Test: Inhibition of importin-beta binding to immobilized GST-IBB domain of importin alpha at 50 uM by surface plasmon resonance assay
row,Structure (SMILES),pKd
1,CC[C@H](C)[C@H](N)C(=O)Nc1ccc(C(=O)N[C@@H](CCc2ccccc2)C(=O)O)cc1OCc1ccccc1,7.38
